{"source": "ChEMBL document CHEMBL5055631", "about": "“Antitumor properties of novel sesquiterpene lactone analogs as NFκB inhibitors that bind to the IKKβ ubiquitin-like domain (ULD)” (Eur J Med Chem, 2021)", "assay_type_in_all_cases": "functional", "key": {"[1]": {"system": "CCRF-CEM", "assay": "Anticancer activity against human CCRF-CEM cells assessed as cell growth inhibition incubated for 48 hrs by sulforhodamine B assay"}, "[2]": {"system": "RPMI-8226", "assay": "Anticancer activity against human RPMI-8226 cells assessed as cell growth inhibition incubated for 48 hrs by SRB method"}, "[3]": {"system": "SR", "assay": "Anticancer activity against human SR cells assessed as cell growth inhibition incubated for 48 hrs by SRB method", "how_it_was_run": "(§1)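 NCI-60 panel (DTP). Cells in RPMI 1640 with 5% FBS, 2 mM L-glutamine, seeded at 5,000–40,000 per well by doubling time and preincubated 24 h at 37 °C, 5% CO2. Time-zero plates TCA-fixed. DMSO stocks diluted in medium with gentamicin, tested at 100 μM, 10 μM, 1 μM, 0.1 μM and 10 nM for 48 h. Cells fixed with cold TCA, stained with SRB, absorbance read at 515 nm.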"}, "[4]": {"system": "A549", "assay": "Anticancer activity against human A549 cells assessed as cell growth inhibition incubated for 48 hrs by SRB method", "how_it_was_run": "as §1"}, "[5]": {"system": "MOLT-4", "assay": "Anticancer activity against human MOLT-4 assessed as cell growth inhibition incubated for 48 hrs by SRB method"}, "[6]": {"system": "HOP-92", "assay": "Anticancer activity against human HOP-92 cells assessed as cell growth inhibition incubated for 48 hrs by SRB method"}, "[7]": {"system": "K562", "assay": "Anticancer activity against human K562 cells assessed as cell growth inhibition incubated for 48 hrs by SRB method"}, "[8]": {"system": "HL-60(TB)", "assay": "Anticancer activity against human HL-60(TB) cells assessed as cell growth inhibition incubated for 48 hrs by SRB method"}, "[9]": {"system": "NCI-H226", "assay": "Anticancer activity against human NCI-H226 cells assessed as cell growth inhibition incubated for 48 hrs by SRB method", "how_it_was_run": "as §1"}, "[10]": {"system": "NCI-H522", "assay": "Anticancer activity against human NCI-H522 cells assessed as cell growth inhibition incubated for 48 hrs by SRB method"}, "[11]": {"system": "COLO 205", "assay": "Anticancer activity against human COLO 205 cells assessed as cell growth inhibition incubated for 48 hrs by SRB method"}, "[12]": {"system": "HCC 2998", "assay": "Anticancer activity against human HCC 2998 cells assessed as cell growth inhibition incubated for 48 hrs by SRB method", "how_it_was_run": "as §1"}, "[13]": {"system": "HCT-116", "assay": "Anticancer activity against human HCT-116 cells assessed as cell growth inhibition incubated for 48 hrs by SRB method", "how_it_was_run": "as §1"}, "[14]": {"system": "HCT-15", "assay": "Anticancer activity against human HCT-15 cells assessed as cell growth inhibition incubated for 48 hrs by SRB method", "how_it_was_run": "as §1"}, "[15]": {"system": "HT-29", "assay": "Anticancer activity against human HT29 cells assessed as cell growth inhibition incubated for 48 hrs by SRB method", "how_it_was_run": "as §1"}, "[16]": {"system": "KM12", "assay": "Anticancer activity against human KM12 cells assessed as cell growth inhibition incubated for 48 hrs by SRB method", "how_it_was_run": "as §1"}, "[17]": {"system": "SW-620", "assay": "Anticancer activity against human SW-620 cells assessed as cell growth inhibition incubated for 48 hrs by SRB method"}, "[18]": {"system": "SF-268", "assay": "Anticancer activity against human SF-268 cells assessed as cell growth inhibition incubated for 48 hrs by SRB method", "how_it_was_run": "as §1"}, "[19]": {"system": "SF-295", "assay": "Anticancer activity against human SF-295 cells assessed as cell growth inhibition incubated for 48 hrs by SRB method", "how_it_was_run": "as §1"}, "[20]": {"system": "SF-539", "assay": "Anticancer activity against human SF-539 cells assessed as cell growth inhibition incubated for 48 hrs by SRB method"}, "[21]": {"system": "SNB-19", "assay": "Anticancer activity against human SNB-19 cells assessed as cell growth inhibition incubated for 48 hrs by SRB method", "how_it_was_run": "as §1"}, "[22]": {"system": "SNB-75", "assay": "Anticancer activity against human SNB-75 cells assessed as cell growth inhibition incubated for 48 hrs by SRB method"}, "[23]": {"system": "U-251", "assay": "Anticancer activity against human U-251 cells assessed as cell growth inhibition incubated for 48 hrs by SRB method", "how_it_was_run": "(§2)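 NCI-60 panel, SRB assay. Cells grown in RPMI 1640 with 5% FBS and 2 mM L-glutamine, seeded at 5,000–40,000 cells/well depending on doubling time, and preincubated 24 h at 37 °C with 5% CO2. Time-zero plates were TCA-fixed. Compounds came from DMSO stocks and were tested at 100 μM, 10 μM, 1 μM, 0.1 μM and 10 nM for 48 h. Cells were fixed with cold TCA and stained with 0.4% SRB, and the dye was solubilized in 10 mM Tris base with A515 read.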"}, "[24]": {"system": "LOX IMVI", "assay": "Anticancer activity against human LOX IMVI cells assessed as cell growth inhibition incubated for 48 hrs by SRB method"}, "[25]": {"system": "Malme-3M", "assay": "Anticancer activity against human MALME-3M cells assessed as cell growth inhibition incubated for 48 hrs by SRB method"}, "[26]": {"system": "SK-MEL-28", "assay": "Anticancer activity against human SK-MEL-28 cells assessed as cell growth inhibition incubated for 48 hrs by SRB method", "how_it_was_run": "as §1"}, "[27]": {"system": "UACC-257", "assay": "Anticancer activity against human UACC-257 assessed as cell growth inhibition incubated for 48 hrs by SRB method", "how_it_was_run": "as §2"}, "[28]": {"system": "IGROV-1", "assay": "Anticancer activity against human IGROV-1 cells assessed as cell growth inhibition incubated for 48 hrs by SRB method", "how_it_was_run": "as §1"}, "[29]": {"system": "OVCAR-4", "assay": "Anticancer activity against human OVCAR-4 cells assessed as cell growth inhibition incubated for 48 hrs by SRB method"}, "[30]": {"system": "OVCAR-5", "assay": "Anticancer activity against human OVCAR-5 cells assessed as cell growth inhibition incubated for 48 hrs by SRB method"}, "[31]": {"system": "786-0", "assay": "Anticancer activity against human 786-0 cells assessed as cell growth inhibition incubated for 48 hrs by SRB method", "how_it_was_run": "as §1"}, "[32]": {"system": "A498", "assay": "Anticancer activity against human A498 cells assessed as cell growth inhibition incubated for 48 hrs by SRB method", "how_it_was_run": "as §1"}, "[33]": {"system": "ACHN", "assay": "Anticancer activity against human ACHN cells assessed as cell growth inhibition incubated for 48 hrs by SRB method", "how_it_was_run": "as §1"}, "[34]": {"system": "RXF 393", "assay": "Anticancer activity against human RXF 393 cells assessed as cell growth inhibition incubated for 48 hrs by SRB method", "how_it_was_run": "as §1"}, "[35]": {"system": "UO-31", "assay": "Anticancer activity against human UO-31 cells assessed as cell growth inhibition incubated for 48 hrs by SRB method", "how_it_was_run": "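NCI-60 panel, SRB assay. Time-zero plates were TCA-fixed. Compounds came from DMSO stocks and were tested at 100 μM, 10 μM, 1 μM, 0.1 μM and 10 nM for 48 h. Cells were fixed with cold TCA and stained with 0.4% SRB, and the dye was solubilized in 10 mM Tris base with A515 read.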"}, "[36]": {"system": "PC-3", "assay": "Anticancer activity against human PC-3 cells assessed as cell growth inhibition incubated for 48 hrs by SRB method", "how_it_was_run": "as §1"}, "[37]": {"system": "DU-145", "assay": "Anticancer activity against human DU-145 cells assessed as cell growth inhibition incubated for 48 hrs by SRB method", "how_it_was_run": "as §1"}, "[38]": {"assay": "Anticancer activity against human HS 578T cells assessed as cell growth inhibition incubated for 48 hrs by SRB method"}, "[39]": {"system": "BT-549", "assay": "Anticancer activity against human BT-549 cells assessed as cell growth inhibition incubated for 48 hrs by SRB method", "how_it_was_run": "as §1"}, "[40]": {"system": "T47D", "assay": "Anticancer activity against human T47D cells assessed as cell growth inhibition incubated for 48 hrs by SRB method", "how_it_was_run": "as §1"}, "[41]": {"system": "MDA-MB-468", "assay": "Anticancer activity against human MDA-MB-468 cells assessed as cell growth inhibition incubated for 48 hrs by SRB method", "how_it_was_run": "as §1"}}}
{"smiles": "C=C1C(=O)O[C@H]2[C@H]1CC/C(COC(=O)NCCc1ccc(OC)cc1)=C\\CC[C@@]1(C)O[C@@H]21", "values": [{"measurement": "GI50", "setting": "[1]", "value": 1.98, "unit": "µM"}, {"measurement": "GI50", "setting": "[2]", "value": 2.85, "unit": "µM"}, {"measurement": "GI50", "setting": "[3]", "value": 2.07, "unit": "µM"}, {"measurement": "GI50", "setting": "[4]", "value": 13.2, "unit": "µM"}, {"measurement": "GI50", "setting": "[5]", "value": 2.61, "unit": "µM"}, {"measurement": "GI50", "setting": "[6]", "value": 1.99, "unit": "µM"}, {"measurement": "GI50", "setting": "[7]", "value": 3.08, "unit": "µM"}, {"measurement": "GI50", "setting": "[8]", "value": 2.34, "unit": "µM"}, {"measurement": "GI50", "setting": "[9]", "value": 4.11, "unit": "µM"}, {"measurement": "GI50", "setting": "[10]", "value": 1.82, "unit": "µM"}, {"measurement": "GI50", "setting": "[11]", "value": 1.94, "unit": "µM"}, {"measurement": "GI50", "setting": "[12]", "value": 2.48, "unit": "µM"}, {"measurement": "GI50", "setting": "[13]", "value": 1.34, "unit": "µM"}, {"measurement": "GI50", "setting": "[14]", "value": 1.74, "unit": "µM"}, {"measurement": "GI50", "setting": "[15]", "value": 2.15, "unit": "µM"}, {"measurement": "GI50", "setting": "[16]", "value": 8.36, "unit": "µM"}, {"measurement": "GI50", "setting": "[17]", "value": 2.51, "unit": "µM"}, {"measurement": "GI50", "setting": "[18]", "value": 10.6, "unit": "µM"}, {"measurement": "GI50", "setting": "[19]", "value": 13.5, "unit": "µM"}, {"measurement": "GI50", "setting": "[20]", "value": 1.79, "unit": "µM"}, {"measurement": "GI50", "setting": "[21]", "value": 8.65, "unit": "µM"}, {"measurement": "GI50", "setting": "[22]", "value": 4.09, "unit": "µM"}, {"measurement": "GI50", "setting": "[23]", "value": 11.1, "unit": "µM"}, {"measurement": "GI50", "setting": "[24]", "value": 1.38, "unit": "µM"}, {"measurement": "GI50", "setting": "[25]", "value": 2.44, "unit": "µM"}, {"measurement": "GI50", "setting": "[26]", "value": 8.97, "unit": "µM"}, {"measurement": "GI50", "setting": "[27]", "value": 1.47, "unit": "µM"}, {"measurement": "GI50", "setting": "[28]", "value": 2.49, "unit": "µM"}, {"measurement": "GI50", "setting": "[29]", "value": 2.61, "unit": "µM"}, {"measurement": "GI50", "setting": "[30]", "value": 2.19, "unit": "µM"}, {"measurement": "GI50", "setting": "[31]", "value": 2.77, "unit": "µM"}, {"measurement": "GI50", "setting": "[32]", "value": 10, "unit": "µM"}, {"measurement": "GI50", "setting": "[33]", "value": 1.76, "unit": "µM"}, {"measurement": "GI50", "setting": "[34]", "value": 1.72, "unit": "µM"}, {"measurement": "GI50", "setting": "[35]", "value": 1.55, "unit": "µM"}, {"measurement": "GI50", "setting": "[36]", "value": 2.73, "unit": "µM"}, {"measurement": "GI50", "setting": "[37]", "value": 1.76, "unit": "µM"}, {"measurement": "GI50", "setting": "[38]", "value": 1.89, "unit": "µM"}, {"measurement": "GI50", "setting": "[39]", "value": 2.02, "unit": "µM"}, {"measurement": "GI50", "setting": "[40]", "value": 13.8, "unit": "µM"}, {"measurement": "GI50", "setting": "[41]", "value": 1.55, "unit": "µM"}]}
